From ChEMBL document CHEMBL1122612, “7-(Ethoxycarbonyl)-6,8-dimethyl-2-phenyl-1(2H)-phthalazinone derivatives: synthesis and inhibitory effects on platelet aggregation” (J Med Chem, 1984)

Organism: Oryctolagus cuniculus
Assay: Inhibition of arachidonic acid induced platelet aggregation in rabbit platelet rich plasma, range 25-50
Type: functional
Conditions: read-out: ED50 (the source's name)
How it was run: (§1)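 Rabbit blood drawn from the carotid artery (pentobarbital anaesthesia, 35 mg/kg iv) into 3.8% sodium citrate (1/10 volume). PRP obtained by spinning at 150g for 15 min; 3.5-4.5 × 10^5 platelets/μL. Compound in Me2SO (≤0.5% final) preincubated 3 min at 37 °C with 1200 rpm stirring. Aggregation then started with 137 μM AA (final) and read turbidimetrically. Inhibition = maximum deflection relative to vehicle; ED50 range from three experiments.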

Row | EC50 [µM] | Structure (SMILES)
1 | 25 | CCOC(=O)c1c(C)cc2cnn(-c3ccc(O)cc3)c(=O)c2c1C
2 | 25 | CCOC(=O)c1c(C)cc2cnn(-c3ccc(C)cc3)c(=O)c2c1C

Test system: not listed separately
Assay: Inhibition of human platelet cAMP Phosphodiesterase
Type: functional
Conditions: not given
How it was run: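 Low-Km cAMP phosphodiesterase from human platelets, prepared and assayed per an earlier method. Result expressed as IC50, the μM concentration inhibiting enzyme activity by 50%.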

Row | IC50 [µM] | Structure (SMILES)
3 | 10 | CCOC(=O)c1c(C)cc2cnn(-c3ccccc3)c(=O)c2c1C
4 | 34 | CCOC(=O)c1c(C)cc2cnn(-c3ccccc3Cl)c(=O)c2c1C

Row | Structure (SMILES) | IC50 [µM]
5 | COc1ccc(Cc2nccc3cc(OC)c(OC)cc23)cc1OC [PAPAVERINE] | 0.55

Organism: Oryctolagus cuniculus
Assay: Inhibition of arachidonic acid induced platelet aggregation in rabbit platelet rich plasma, range 2-5
Type: functional
Conditions: read-out: ED50 (the source's name)
How it was run: as §1

Row | EC50 [µM] | Structure (SMILES)
6 | 2 | CCOC(=O)c1c(C)cc2cnn(-c3ccccc3F)c(=O)c2c1C
7 | 2 | CCOC(=O)c1c(C)cc2cnn(-c3ccccc3)c(=O)c2c1C
8 | 2 | CCOC(=O)c1c(C)cc2cnn(-c3ccccc3Cl)c(=O)c2c1C
9 | 2 | CCOC(=O)c1c(C)cc2cnn(-c3ccc(N)cc3)c(=O)c2c1C

Organism: Oryctolagus cuniculus
Assay: Inhibition of arachidonic acid induced platelet aggregation in rabbit platelet rich plasma, range 5-10
Type: functional
Conditions: read-out: ED50 (the source's name)
How it was run: as §1

Row | EC50 [µM] | Structure (SMILES)
10 | 5 | CCOC(=O)c1c(C)cc2cnn(-c3ccc(OC)cc3)c(=O)c2c1C
11 | 5 | CCOC(=O)c1c(C)cc2cnn(-c3ccccc3C)c(=O)c2c1C

Organism: Oryctolagus cuniculus
Assay: Inhibition of arachidonic acid induced platelet aggregation in rabbit platelet rich plasma, range 50-100
Type: functional
Conditions: read-out: ED50 (the source's name)
How it was run: as §1

Row | EC50 [µM] | Structure (SMILES)
12 | 50 | CCOC(=O)c1c(C)cc2cnn(-c3cccc(C)c3)c(=O)c2c1C

Organism: Oryctolagus cuniculus
Assay: Inhibition of arachidonic acid induced platelet aggregation in rabbit platelet rich plasma
Type: functional
Conditions: read-out: ED50 (the source's name)
How it was run: as §1

Row | EC50 [µM] | Structure (SMILES)
13 | ≥ 100 | COc1cc2cnn(-c3ccccc3Cl)c(=O)c2cc1OC
14 | ≥ 50 | CCOC(=O)c1c(C)cc2cnn(-c3ccc([N+](=O)[O-])cc3)c(=O)c2c1C
15 | ≥ 50 | CCOC(=O)c1c(C)cc2cnn(-c3ccc(C)c(Cl)c3)c(=O)c2c1C
16 | ≥ 100 | COc1ccc(-n2ncc3cc(OC)c(OC)cc3c2=O)cc1
17 | ≥ 100 | COc1ccc(-n2ncc3cc(OC)c(OC)cc3c2=O)cc1OC
18 | ≥ 50 | CCOC(=O)c1ccc(-n2ncc3cc(C)c(C(=O)OCC)c(C)c3c2=O)cc1
19 | ≥ 100 | COc1cc2cnn(-c3ccccc3)c(=O)c2cc1OC
20 | ≥ 50 | CCOC(=O)c1c(C)cc2cnn(-c3ccc(OC)c(OC)c3)c(=O)c2c1C
21 | ≥ 50 | CCOC(=O)c1c(C)cc2cnn(-c3ccc(C(=O)O)cc3)c(=O)c2c1C
22 | ≥ 50 | CCOC(=O)c1c(C)cc2cnn(-c3ccc(S(C)(=O)=O)cc3)c(=O)c2c1C
23 | ≥ 50 | CCOC(=O)c1c(C)cc2cnn(-c3cccc(OC)c3)c(=O)c2c1C
24 | ≥ 50 | CCOC(=O)c1c(C)cc2cnn(-c3ccc(NC(C)=O)cc3)c(=O)c2c1C
25 | ≥ 50 | CCOC(=O)c1c(C)cc2cnn(-c3ccc(F)cc3)c(=O)c2c1C
